Assay outcomes from PubChem.
An excerpt weighted towards active compounds, which were near 2.7% of everything screened.
S100A4 MyoIIA – inhibitors of S100A4-myosin IIA peptide binding, primary screen, biochemical, fluorescence polarization, TAMRA-MyoIIA peptide. actives 0.14% (n = 360,000). inhibition, % at 10.7 µM. Protein S100-A4 (Homo sapiens), P26447;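 active means mean inhibition of at least 70% across replicates, with every replicate also reaching that level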
Target sequence (P26447 whole entry, looked up): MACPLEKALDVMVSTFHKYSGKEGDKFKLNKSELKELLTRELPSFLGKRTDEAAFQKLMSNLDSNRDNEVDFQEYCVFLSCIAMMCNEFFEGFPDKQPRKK
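Test system: S100A4 monomer protein. Medium: HEPES buffer with Ca2+, pH 7.2. Reagent: fluorescent myosin IIA peptide, 5 nM. Compound dosing: single-point compound testing. Timing: 5 min between mix addition and reading. Benchmarks: DMSO neutral and TFP positive wells.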
DENV2 CPE – inhibitors of DENV2 cytopathic effect, primary screen, cell-based, plate reader, single concentration; DENV2-infected cells, cytopathic effect rescue; CPE inhibition, % at 9.99 µM; AID 651640, 2012; actives 1.7% (n = 350,000); in the data active means CPE inhibition above about 20%, passing the limit was not always enough; tested in BHK-21 cells;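 further: 0% = median of neutral control wells and 100% = median of positive control wells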
CaV13 ICDI inh – Disruptors of the CACNA1D IQ motif to Ca2+-dependent inactivation inhibitor domain association, primary screening, Förster resonance energy transfer in intact living …; HEK cells, CFP/YFP FRET ICDI-IQ, plate reader, 10 min; percent FRET-ratio fall versus neutral wells; inhibition, % at 12.3 µM; actives 0.098% (n = 340,000);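 active means mean replicate inhibition of at least 30% and at least 1% of replicates passing that level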;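 further: 0% = median of the neutral control wells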
MLL AF4-AF9 inh – inhibitors of AF4 peptide binding to AF9, primary screen, biochemical, AlphaScreen, biotin-AF4 peptide, FLAG-AF9, single point; Protein AF-9 (Homo sapiens), P42568; inhibition, % at 10 µM; actives 0.47% (n = 350,000);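 active means every replicate reaching a set inhibition limit, whatever the replicate mean, cut at about 25% in these data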;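 further: 0% = plate neutral control median and 100% = total signal loss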
SIRT5 inh – SIRT5 desuccinylase inhibitors, primary screen, biochemical, fluorescence imaging, single point, set 5; NAD-dependent protein deacylase sirtuin-5, mitochondrial (Homo sapiens), Q9NXA8; Purified SirT5, succinyl-peptide AMC, trypsin-coupled fluorescence; inhibition, % at 15 µM; actives 1.1% (n = 330,000); AID 652115, 2013; in the data active means inhibition above about 15%
Target sequence (Q9NXA8 whole entry, looked up): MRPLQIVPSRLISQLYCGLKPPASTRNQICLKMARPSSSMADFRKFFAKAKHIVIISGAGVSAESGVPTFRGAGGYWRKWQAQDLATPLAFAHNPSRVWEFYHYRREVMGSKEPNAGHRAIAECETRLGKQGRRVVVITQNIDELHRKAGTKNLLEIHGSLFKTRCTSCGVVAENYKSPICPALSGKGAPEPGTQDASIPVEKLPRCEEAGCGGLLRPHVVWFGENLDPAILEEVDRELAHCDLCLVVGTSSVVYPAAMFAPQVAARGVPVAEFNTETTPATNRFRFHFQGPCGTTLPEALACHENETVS
The depositor's hits bear a star.

What do the screens show for `Cc1ccc(S(=O)(=O)Nc2ccc3c(c2)C(=O)N([C@H](C)CO)C[C@@H](C)[C@@H](CN(C)C(=O)Nc2cccc4ccccc24)OCCCC[C@@H](C)O3)cc1`?
S100A4 MyoIIA: 4; DENV2 CPE: -12; MLL AF4-AF9 inh: 0; SIRT5 inh: 10

How did O=C(C[C@@H]1CC[C@H]2[C@@H](COC[C@H](O)CN2S(=O)(=O)c2cccc(Cl)c2)O1)Nc1ccc(-c2ccccc2)cc1 do in these assays?
S100A4 MyoIIA: 0; DENV2 CPE: inconclusive; MLL AF4-AF9 inh: 0; SIRT5 inh: 10

Results for O=C(Cn1[nH]c(=O)c2ccccc2c1=O)OCC(=O)c1ccc(F)cc1 ?
S100A4 MyoIIA: -4; DENV2 CPE: inconclusive; CaV13 ICDI inh: -16; MLL AF4-AF9 inh: -8; SIRT5 inh: 16*

Results for CO[C@@H](CN(C)S(=O)(=O)c1ccc(Cl)cc1)[C@H](C)CN([C@H](C)CO)S(=O)(=O)c1cccc(Cl)c1 ?
S100A4 MyoIIA: 4; DENV2 CPE: 3; MLL AF4-AF9 inh: -4; SIRT5 inh: 16*

How did O=S(=O)(CCN1C=CC(C(F)(F)F)=NCC1)c1ccc(Cl)cc1Cl do in these assays?
S100A4 MyoIIA: 3; DENV2 CPE: 0; CaV13 ICDI inh: -20; MLL AF4-AF9 inh: 44*; SIRT5 inh: -1

Results for Oc1cc(NCc2ccc(F)cc2)cc2cccnc12 ?
S100A4 MyoIIA: 1; DENV2 CPE: -8; CaV13 ICDI inh: -5; MLL AF4-AF9 inh: 2; SIRT5 inh: 4

Results for OC[C@@H]1CC[C@@H]2O[C@H](CCc3ccc(-c4ccccc4)cc3)[C@@H](n3cc(C4CC4)nn3)C[C@@H]2O1 ?
S100A4 MyoIIA: -1; DENV2 CPE: 20*; MLL AF4-AF9 inh: -4; SIRT5 inh: 7

Results for CN(C)C(=O)C[C@H]1C=C[C@@H](NC(=O)C2CCOCC2)[C@H](CO)O1 ?
S100A4 MyoIIA: 16; DENV2 CPE: 14; MLL AF4-AF9 inh: 0; SIRT5 inh: -6

What do the screens show for `O=C(N/N=C/c1ccc[nH]1)c1ccccc1OCc1ccc(F)cc1`?
S100A4 MyoIIA: 2; DENV2 CPE: 1; CaV13 ICDI inh: -16; MLL AF4-AF9 inh: -15; SIRT5 inh: 22*

How did COc1ccccc1-c1ccc2c(c1)O[C@H](CN(C)S(=O)(=O)c1ccc(F)cc1)[C@H](C)CN([C@H](C)CO)S2(=O)=O do in these assays?
S100A4 MyoIIA: -4; DENV2 CPE: 7; MLL AF4-AF9 inh: 1; SIRT5 inh: 26*

What do the screens show for `CCC(=O)N1C(C(=O)NCc2ccc(OC)cc2)CSC1c1ccc(OC)cc1` (configuration not stated)?
S100A4 MyoIIA: 8; DENV2 CPE: -4; CaV13 ICDI inh: 45*; MLL AF4-AF9 inh: 2

How did CC(C)N(C(=O)[C@H]1C[C@H](CC(=O)NCc2ccco2)C(=O)N2CCc3c([nH]c4cc(CCC(=O)N(C)C)ccc34)[C@]12C)C(C)C do in these assays?
S100A4 MyoIIA: 1; DENV2 CPE: 3; CaV13 ICDI inh: -5; MLL AF4-AF9 inh: 8; SIRT5 inh: 30*

How did COc1ccc(C)cc1Nc1n[n+](-c2ccccc2)c(-c2ccc(N(C)C)cc2)s1 do in these assays?
S100A4 MyoIIA: -15; DENV2 CPE: 1; CaV13 ICDI inh: -5; MLL AF4-AF9 inh: 23; SIRT5 inh: 6

How did Cc1noc(C)c1S(=O)(=O)N(C)C[C@H]1OCCCC[C@H](C)Oc2ccc(NC(=O)NC(C)C)cc2C(=O)N([C@H](C)CO)C[C@H]1C do in these assays?
S100A4 MyoIIA: -7; DENV2 CPE: -4; MLL AF4-AF9 inh: 0; SIRT5 inh: -3

How did Cc1ccc(S(=O)(=O)Cc2ccccc2Cl)cc1 do in these assays?
S100A4 MyoIIA: 0; DENV2 CPE: 29*; CaV13 ICDI inh: -5; MLL AF4-AF9 inh: -6; SIRT5 inh: 1

How did O=C(NCc1ccco1)C1(S(=O)(=O)c2ccccc2)CC=CC1 do in these assays?
S100A4 MyoIIA: -12; DENV2 CPE: 41*; CaV13 ICDI inh: -9; MLL AF4-AF9 inh: 4

Results for CCOC(=O)c1cnc2ccc(C(=O)OC)cc2c1Nc1ccc(C(=O)O)cc1 ?
S100A4 MyoIIA: -3; DENV2 CPE: 1; CaV13 ICDI inh: -5; MLL AF4-AF9 inh: 2; SIRT5 inh: 1

How did COc1ccc(/C=C/C(=O)C23CC4CC(CC(C4)C2)C3)cc1CN1CCOCC1 do in these assays?
S100A4 MyoIIA: -7; DENV2 CPE: -5; CaV13 ICDI inh: -2; MLL AF4-AF9 inh: 26*; SIRT5 inh: -8

How did C[C@H]1CN([C@@H](C)CO)S(=O)(=O)c2ccc(C#CC3CCCC3)cc2O[C@H]1CN(C)C do in these assays?
S100A4 MyoIIA: -3; DENV2 CPE: 32*; MLL AF4-AF9 inh: 1; SIRT5 inh: 0

How did O=C(Nc1ncc(S(=O)(=O)c2ccc([N+](=O)[O-])cc2)s1)c1ccccc1F do in these assays?
S100A4 MyoIIA: 10; DENV2 CPE: 8; CaV13 ICDI inh: 0; MLL AF4-AF9 inh: 6; SIRT5 inh: 22*

Results for COc1ccccc1NC(=O)Nc1nc(C(N)Cc2ccccc2)cs1 (configuration not stated) ?
S100A4 MyoIIA: -7; DENV2 CPE: 0; CaV13 ICDI inh: -6; MLL AF4-AF9 inh: 6; SIRT5 inh: -4

How did O=C(O)c1c(C(=O)N2N=C3/C(=C/c4ccccc4)CCCC3C2c2ccccc2)cccc1[N+](=O)[O-] (configuration not stated) do in these assays?
S100A4 MyoIIA: -8; DENV2 CPE: 2; CaV13 ICDI inh: 1; MLL AF4-AF9 inh: -8; SIRT5 inh: 5

How did Cc1ccc(C(=O)NCCOc2cccc(C)c2)cc1 do in these assays?
S100A4 MyoIIA: -1; DENV2 CPE: -2; CaV13 ICDI inh: -5; MLL AF4-AF9 inh: -7; SIRT5 inh: -8

Results for C[C@H]1CN([C@@H](C)CO)S(=O)(=O)c2ccc(C#CC3CC3)cc2O[C@H]1CN(C)C(=O)c1ccccc1 ?
S100A4 MyoIIA: -2; MLL AF4-AF9 inh: 2; SIRT5 inh: 2

What do the screens show for `Cc1ccc(S(=O)(=O)N(C)C[C@@H]2OCCCC[C@H](C)Oc3ccc(NS(=O)(=O)c4ccccc4)cc3C(=O)N([C@H](C)CO)C[C@H]2C)cc1`?
S100A4 MyoIIA: 2; DENV2 CPE: 2; MLL AF4-AF9 inh: 3; SIRT5 inh: 18*

How did C[C@H]1CN=C(Nc2ccccc2)N1CC1CCCCCC1 do in these assays?
S100A4 MyoIIA: -1; DENV2 CPE: 20; CaV13 ICDI inh: -11; MLL AF4-AF9 inh: -1; SIRT5 inh: -5

How did Cc1ccccc1-c1cnc2c(c1)C(=O)N([C@H](C)CO)C[C@@H](C)[C@@H](CN(C)C(=O)c1ccc(F)cc1)O2 do in these assays?
S100A4 MyoIIA: 4; DENV2 CPE: 0; MLL AF4-AF9 inh: -8; SIRT5 inh: 4
